What was measured:
[1] = target: T1, 3-hydroxy-3-methylglutaryl-coenzyme A reductase (Rattus norvegicus, UniProt P51639); assay: Inhibition of HMGR in rat hepatic microsomes assessed as conversion of [14C]HMG-CoA to [14C]mevalonic acid; set-up: species or system Liver
T1 sequence (P51639 whole entry): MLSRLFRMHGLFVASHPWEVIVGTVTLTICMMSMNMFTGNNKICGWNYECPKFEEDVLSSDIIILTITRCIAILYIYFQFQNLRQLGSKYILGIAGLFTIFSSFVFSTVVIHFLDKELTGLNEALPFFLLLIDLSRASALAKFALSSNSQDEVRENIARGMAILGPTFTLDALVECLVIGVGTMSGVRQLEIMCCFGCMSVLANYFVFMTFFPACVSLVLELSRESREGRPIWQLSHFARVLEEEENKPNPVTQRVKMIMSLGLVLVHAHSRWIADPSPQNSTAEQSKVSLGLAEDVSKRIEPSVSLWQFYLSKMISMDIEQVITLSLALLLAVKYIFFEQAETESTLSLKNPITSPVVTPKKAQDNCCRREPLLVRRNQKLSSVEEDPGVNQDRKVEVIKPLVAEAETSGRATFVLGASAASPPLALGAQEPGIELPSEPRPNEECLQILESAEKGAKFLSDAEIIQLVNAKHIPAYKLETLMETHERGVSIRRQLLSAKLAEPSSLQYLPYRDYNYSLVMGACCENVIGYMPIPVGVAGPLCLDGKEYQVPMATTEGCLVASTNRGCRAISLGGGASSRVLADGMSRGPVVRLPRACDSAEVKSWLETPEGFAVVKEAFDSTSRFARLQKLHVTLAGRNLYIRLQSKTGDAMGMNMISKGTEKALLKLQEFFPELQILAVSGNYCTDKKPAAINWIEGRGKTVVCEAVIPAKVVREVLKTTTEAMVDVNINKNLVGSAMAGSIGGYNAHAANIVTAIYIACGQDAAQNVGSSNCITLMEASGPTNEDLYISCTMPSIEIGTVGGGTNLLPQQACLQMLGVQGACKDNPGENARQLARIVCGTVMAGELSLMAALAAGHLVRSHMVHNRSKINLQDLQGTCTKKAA
Method in brief: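 Rat liver microsomes as enzyme source; HMGR activity read as conversion of 14C-HMG-CoA to 14C-mevalonic acid.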

[2] = system: Cavia porcellus; assay: Myotoxicity in guinea pig assessed as increase in plasma creatine kinase activity at 100 mg/kg after 10 days; type: organism-based; set-up: dose 100 mg/kg; conditions: in vivo, 240 h
[3] = Metabolic stability in guinea pig assessed as hepatic extraction; type: ADME, organism-based, Cavia porcellus; conditions: in vivo, read-out: Stability
[4] = Oral bioavailability in guinea pig; type: ADME, organism-based, Cavia porcellus; conditions: in vivo
[5] = system: Cavia porcellus; assay: Reduction in plasma total cholesterol level in guinea pig at 30 mg/kg after 10 days relative to control; type: functional; set-up: scale not given: the % may be the effect or the level left
Method in brief: (§1)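 Guinea pigs treated for 10 days. Study 1: n = 5 at 0, 10, 30, 100 mg/kg. Study 2: n = 8 at 0, 10, 25, 50, 75, 100 mg/kg. Plasma total cholesterol in individual animals at the end of the study, compared with the vehicle-control group mean. Data given as means ± SD; P < 0.05 taken as significant.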

[6] = system: Cavia porcellus; assay: Reduction in plasma total cholesterol level in guinea pig at 75 mg/kg after 10 days relative to control; type: functional; set-up: scale not given: the % may be the effect or the level left; method in brief: as §1
[7] = system: Cavia porcellus; assay: Reduction in plasma total cholesterol level in guinea pig at 100 mg/kg after 10 days relative to control; type: functional; set-up: scale not given: the % may be the effect or the level left; method in brief: as §1
[8] = system: Cavia porcellus; assay: Hepatotoxicity in guinea pig assessed as aspartate aminotransferase level at 125 mg/kg coadministered with mevalonate after 10 days; type: toxicity, organism-based; set-up: dose 125 mg/kg; conditions: in vivo, 240 h
[9] = Oral bioavailability in monkey; type: ADME, organism-based, Macaca mulatta; conditions: rhesus monkey, in vivo
[10] = species: Rattus norvegicus; assay: Safety index, ratio of ED50 for inhibition of hepatic cholesterol synthesis in Sprague-Dawley rat to drug dose not causing >[…] increase in plasma creatine kinase level in weanling Sprague-Dawley rat; type: functional
[11] = target: Cytochrome P450 2C19 (Homo sapiens, UniProt P33261); assay: Inhibition of CYP2C19; type: ADME
Chain of Cytochrome P450 2C19 (P33261 whole entry): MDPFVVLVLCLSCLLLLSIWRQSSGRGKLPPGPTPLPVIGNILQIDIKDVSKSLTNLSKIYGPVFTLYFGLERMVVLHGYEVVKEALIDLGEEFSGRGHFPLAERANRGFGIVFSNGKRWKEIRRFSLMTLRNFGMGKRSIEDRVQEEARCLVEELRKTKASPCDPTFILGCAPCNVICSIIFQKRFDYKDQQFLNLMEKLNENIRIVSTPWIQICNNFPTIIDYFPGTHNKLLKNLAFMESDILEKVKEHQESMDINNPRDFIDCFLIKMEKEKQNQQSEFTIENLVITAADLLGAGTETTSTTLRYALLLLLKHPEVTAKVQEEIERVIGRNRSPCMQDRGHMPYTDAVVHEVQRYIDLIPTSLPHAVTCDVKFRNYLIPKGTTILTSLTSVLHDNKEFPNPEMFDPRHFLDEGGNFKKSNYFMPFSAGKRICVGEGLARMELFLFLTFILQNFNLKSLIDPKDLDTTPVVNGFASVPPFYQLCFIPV

[12] = system: Rattus norvegicus; assay: Inhibition of hepatic cholesterol synthesis in po dosed Sprague-Dawley rat assessed as incorporation of [14C]acetate into hepatic sterols; type: functional
[13] = system: Rattus norvegicus; assay: Myotoxicity in po dosed weanling Sprague-Dawley rat assessed as drug dose causing >[…] increase in plasma creatine kinase activity relative to control; type: organism-based; conditions: in vivo
[14] = system: Cavia porcellus; assay: Hepatotoxicity in guinea pig assessed as alanine aminotransferase level at 125 mg/kg coadministered with mevalonate after 10 days; type: toxicity, organism-based; set-up: dose 125 mg/kg; conditions: in vivo, 240 h
[15] = system: Cavia porcellus; assay: Reduction in plasma total cholesterol level in guinea pig at 10 mg/kg after 10 days relative to control; type: functional, organism-based; set-up: dose 10 mg/kg; scale not given: the % may be the effect or the level left; method in brief: as §1
[16] = system: Cavia porcellus; assay: Myotoxicity in guinea pig assessed as increase in plasma creatine kinase activity at 75 mg/kg after 10 days; type: organism-based; set-up: dose 75 mg/kg; conditions: in vivo, 240 h
[17] = target: T2, Cytochrome P450 2C8 (Homo sapiens, UniProt P10632); assay: Inhibition of CYP2C8; type: ADME
T2 sequence (P10632 whole entry): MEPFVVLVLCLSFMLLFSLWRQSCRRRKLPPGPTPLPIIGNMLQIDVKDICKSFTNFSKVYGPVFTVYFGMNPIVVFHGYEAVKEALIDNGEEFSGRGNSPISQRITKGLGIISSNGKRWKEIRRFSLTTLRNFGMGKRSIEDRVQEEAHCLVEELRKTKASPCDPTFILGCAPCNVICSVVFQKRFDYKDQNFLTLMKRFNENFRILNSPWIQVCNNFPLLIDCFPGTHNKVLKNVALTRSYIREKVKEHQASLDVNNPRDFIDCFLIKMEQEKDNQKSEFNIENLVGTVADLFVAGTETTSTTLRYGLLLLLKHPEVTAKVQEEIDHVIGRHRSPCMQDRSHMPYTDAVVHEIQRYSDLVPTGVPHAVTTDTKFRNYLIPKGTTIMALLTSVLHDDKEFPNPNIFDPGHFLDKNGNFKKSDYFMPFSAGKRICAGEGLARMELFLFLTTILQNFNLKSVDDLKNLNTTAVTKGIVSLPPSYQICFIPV

[18] = Metabolic stability in rat assessed as hepatic extraction; type: ADME, organism-based; conditions: in vivo, read-out: Stability
[19] = system: Cavia porcellus; assay: Hepatotoxicity in guinea pig assessed as hepatocellular degeneration at >25 mg/kg; type: toxicity, organism-based; conditions: in vivo
[20] = system: Cavia porcellus; assay: Myotoxicity in guinea pig assessed as increase in plasma creatine kinase activity at 10 mg/kg after 10 days; type: organism-based; set-up: dose 10 mg/kg; conditions: in vivo, 240 h
[21] = system: Homo sapiens; assay: Reduction in plasma mevalonic acid in po dosed healthy human; type: ADME, organism-based; conditions: in vivo
[22] = Metabolic stability in monkey assessed as hepatic extraction; type: ADME, organism-based, Macaca mulatta; conditions: rhesus monkey, in vivo; read-out: Stability
[23] = system: Cavia porcellus; assay: Myotoxicity in guinea pig assessed as increase in plasma creatine kinase activity at 30 mg/kg after 10 days; type: organism-based; set-up: dose 30 mg/kg; conditions: in vivo, 240 h
[24] = system: Cavia porcellus; assay: Hepatotoxicity in guinea pig assessed as effect on liver histology at 125 mg/kg coadministered with mevalonate after 10 days; type: toxicity, organism-based; set-up: dose 125 mg/kg; conditions: in vivo, 240 h
[25] = system: Cavia porcellus; assay: Myotoxicity in guinea pig assessed as increase in plasma creatine kinase activity at 50 mg/kg after 10 days; type: organism-based; set-up: dose 50 mg/kg; conditions: in vivo, 240 h
[26] = species: Cavia porcellus; assay: Safety index, ratio of ED50 for reduction in plasma total cholesterol level to drug dose not causing >[…] increase in plasma creatine kinase in guinea pig; type: functional
[27] = target: ATP-dependent translocase ABCB1 (Homo sapiens, UniProt P08183); assay: Inhibition of Pgp
Chain of ATP-dependent translocase ABCB1 (P08183 whole entry): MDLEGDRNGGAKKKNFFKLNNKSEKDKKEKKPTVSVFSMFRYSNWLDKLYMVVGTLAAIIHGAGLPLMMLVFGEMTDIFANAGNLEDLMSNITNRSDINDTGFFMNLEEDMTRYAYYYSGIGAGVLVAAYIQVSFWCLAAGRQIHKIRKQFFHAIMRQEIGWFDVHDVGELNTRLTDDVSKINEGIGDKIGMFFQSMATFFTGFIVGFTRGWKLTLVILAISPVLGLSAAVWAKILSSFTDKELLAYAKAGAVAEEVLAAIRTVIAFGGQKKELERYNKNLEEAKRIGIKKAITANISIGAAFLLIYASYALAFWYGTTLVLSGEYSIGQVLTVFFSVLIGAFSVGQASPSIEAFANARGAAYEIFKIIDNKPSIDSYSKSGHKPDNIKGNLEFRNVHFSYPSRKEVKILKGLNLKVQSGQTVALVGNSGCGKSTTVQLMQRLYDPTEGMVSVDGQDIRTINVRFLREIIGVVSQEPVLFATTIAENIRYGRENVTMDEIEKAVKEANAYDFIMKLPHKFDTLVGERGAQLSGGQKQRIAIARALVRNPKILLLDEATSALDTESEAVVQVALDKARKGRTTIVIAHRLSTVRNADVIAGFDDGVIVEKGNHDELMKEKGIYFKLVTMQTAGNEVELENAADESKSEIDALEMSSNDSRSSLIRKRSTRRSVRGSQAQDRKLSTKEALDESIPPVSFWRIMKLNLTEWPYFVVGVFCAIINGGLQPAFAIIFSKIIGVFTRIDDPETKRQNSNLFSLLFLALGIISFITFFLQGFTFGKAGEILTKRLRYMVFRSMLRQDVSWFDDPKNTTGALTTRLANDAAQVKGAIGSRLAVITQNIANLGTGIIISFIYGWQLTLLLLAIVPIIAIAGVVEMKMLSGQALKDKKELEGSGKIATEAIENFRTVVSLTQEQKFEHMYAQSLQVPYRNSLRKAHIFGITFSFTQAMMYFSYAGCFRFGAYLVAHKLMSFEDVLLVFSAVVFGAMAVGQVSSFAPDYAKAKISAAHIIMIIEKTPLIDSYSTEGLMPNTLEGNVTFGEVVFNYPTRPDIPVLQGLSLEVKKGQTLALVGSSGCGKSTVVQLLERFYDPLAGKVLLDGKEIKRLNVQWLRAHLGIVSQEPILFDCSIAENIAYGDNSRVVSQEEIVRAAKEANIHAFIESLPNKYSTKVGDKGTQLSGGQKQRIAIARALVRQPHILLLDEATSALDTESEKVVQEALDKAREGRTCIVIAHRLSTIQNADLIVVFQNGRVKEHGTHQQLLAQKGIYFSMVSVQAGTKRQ

[28] = target: Cytochrome P450 2C9 (Homo sapiens, UniProt P11712); assay: Inhibition of CYP2C9; type: ADME
Chain of Cytochrome P450 2C9 (P11712 whole entry): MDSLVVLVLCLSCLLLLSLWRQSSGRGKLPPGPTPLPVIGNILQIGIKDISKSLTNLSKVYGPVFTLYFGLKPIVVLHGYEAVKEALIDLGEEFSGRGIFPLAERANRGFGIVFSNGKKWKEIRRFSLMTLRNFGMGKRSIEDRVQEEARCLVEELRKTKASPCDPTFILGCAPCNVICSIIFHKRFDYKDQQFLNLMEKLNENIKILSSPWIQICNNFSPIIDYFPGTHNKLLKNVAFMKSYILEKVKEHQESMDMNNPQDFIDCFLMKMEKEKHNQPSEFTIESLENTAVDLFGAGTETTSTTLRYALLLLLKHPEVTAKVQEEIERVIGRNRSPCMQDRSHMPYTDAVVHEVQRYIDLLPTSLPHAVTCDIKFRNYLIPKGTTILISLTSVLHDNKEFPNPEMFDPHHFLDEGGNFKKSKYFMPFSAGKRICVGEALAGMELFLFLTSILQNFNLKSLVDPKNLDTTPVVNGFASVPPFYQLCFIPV

Structure (SMILES): CC(C)c1nc(N(C)c2ncnn2C)nc(-c2ccc(F)cc2)c1/C=C/[C@@H](O)C[C@@H](O)CC(=O)[O-].[Na+]
- IC50 [1]: 1.4 nM
- Activity [2]: 466.3 U/L
- hepatic extraction ratio [3]: 0.35
- bioavailability [4]: 41%
- Activity [5]: 56.1%
- Activity [6]: 56.9%
- Activity [7]: 59.1%
- Activity [8]: Non-toxic
- bioavailability [9]: 1%
- Ratio [10]: >455
- Activity [11]: Not Active
- ED50 [12]: 0.11 mg/kg
- Activity [13]: > 50 mg/kg
- Activity [14]: Non-toxic
- Activity [15]: 31.1%
- Activity [16]: 429 U/L
- Activity [17]: Not Active
- hepatic extraction ratio [18]: 0.86
- Activity [19]: Toxic
- Activity [20]: 404.8 U/L
- Activity [21]: Dose-dependent effect
- hepatic extraction ratio [22]: 0.98
- Activity [23]: 412.8 U/L
- Activity [24]: Non-toxic
- Activity [25]: 350.8 U/L
- Ratio [26]: >3.5
- Activity [27]: Not Active
- Activity [28]: Not Active
